# From ChEMBL document CHEMBL4028867, “Design, Synthesis, and Characterization of N-Oxide-Containing Heterocycles with in Vivo Sterilizing Antitubercular Activity” (J Med Chem, 2017)
# Calls of active or inactive are those of the source. No cut-off for these calls is given here.
# What was measured:
# Cytochrome P450 2C8 = target: T1, Cytochrome P450 2C8 (Homo sapiens, UniProt P10632); assay: Inhibition of CYP2C8 in human liver microsomes in presence of NADPH by LC-MS/MS analysis; assay type: ADME
# T1 sequence (P10632 whole entry): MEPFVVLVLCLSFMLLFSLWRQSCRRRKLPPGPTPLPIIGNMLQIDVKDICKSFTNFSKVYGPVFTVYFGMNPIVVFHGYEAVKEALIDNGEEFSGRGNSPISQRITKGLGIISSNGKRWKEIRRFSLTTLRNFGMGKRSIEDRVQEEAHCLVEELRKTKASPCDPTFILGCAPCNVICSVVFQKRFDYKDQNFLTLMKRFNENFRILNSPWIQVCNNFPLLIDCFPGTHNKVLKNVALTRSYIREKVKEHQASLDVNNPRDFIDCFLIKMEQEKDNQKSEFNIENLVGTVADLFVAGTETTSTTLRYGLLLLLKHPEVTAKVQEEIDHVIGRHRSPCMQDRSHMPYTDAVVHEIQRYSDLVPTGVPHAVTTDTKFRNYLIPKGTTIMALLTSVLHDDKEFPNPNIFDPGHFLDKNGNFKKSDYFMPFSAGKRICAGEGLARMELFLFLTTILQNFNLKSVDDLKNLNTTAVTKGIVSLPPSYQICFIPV
# MRC5 = assay: Cytotoxicity against human MRC5 cells assessed as reduction in cell viability after 24 hrs by fluorescence assay; assay type: cell-based; settings: MRC5, 24 h
# Outline: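 MRC-5 human lung fibroblasts; cytotoxicity reported as IC50.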
# [1] = n-Octanol/water partition coefficient, log P of the compound by HPLC analysis; assay type: physicochemical
# Outline: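 Log P from n-octanol/water partition coefficient determined by HPLC method.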
# [2] = test system: Mycobacterium tuberculosis; assay: Antitubercular activity against Mycobacterium tuberculosis H37Rv ATCC 27294 under acidic pH 6 condition; assay type: functional
# [3] = test system: Mycobacterium tuberculosis; assay: Antitubercular activity against Mycobacterium tuberculosis H37Rv ATCC 27294 in presence of 10% fetal bovine serum; assay type: functional
# [4] = test system: Mycobacterium tuberculosis; assay: Antitubercular activity against Mycobacterium tuberculosis H37Rv ATCC 27294 in presence of 4% fetal bovine serum; assay type: functional
# Staphylococcus aureus = assay: Antimicrobial activity against Staphylococcus aureus ATCC 29213 at 200 uM incubated for 16 hrs; assay type: functional
# Escherichia coli = assay: Antimicrobial activity against Escherichia coli ATCC 25922 at 200 uM incubated for 16 hrs; assay type: functional
# Candida albicans = assay: Antimicrobial activity against Candida albicans ATCC 10231 at 200 uM incubated for 48 hrs; assay type: functional
# [5] = Fraction unbound in human plasma at 5 uM by LC-MS/MS analysis; assay type: ADME, cell-free
# [6] = Apparent permeability from apical to basolateral side in human Caco2 cells by LC-MS/MS analysis; assay type: ADME, cell-based; settings: caco-2
# Outline: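 Caco-2 monolayer permeability measured in both directions (apical-to-basolateral and basolateral-to-apical); result given as apparent permeability coefficient Papp in cm/s.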
# Cytochrome P450 3A4 = Cytochrome P450 3A4 (Homo sapiens, UniProt P08684); assay: Inhibition of CYP3A4 in human liver microsomes in presence of NADPH by LC-MS/MS analysis; assay type: ADME
# Cytochrome P450 3A4, sequence (P08684 whole entry): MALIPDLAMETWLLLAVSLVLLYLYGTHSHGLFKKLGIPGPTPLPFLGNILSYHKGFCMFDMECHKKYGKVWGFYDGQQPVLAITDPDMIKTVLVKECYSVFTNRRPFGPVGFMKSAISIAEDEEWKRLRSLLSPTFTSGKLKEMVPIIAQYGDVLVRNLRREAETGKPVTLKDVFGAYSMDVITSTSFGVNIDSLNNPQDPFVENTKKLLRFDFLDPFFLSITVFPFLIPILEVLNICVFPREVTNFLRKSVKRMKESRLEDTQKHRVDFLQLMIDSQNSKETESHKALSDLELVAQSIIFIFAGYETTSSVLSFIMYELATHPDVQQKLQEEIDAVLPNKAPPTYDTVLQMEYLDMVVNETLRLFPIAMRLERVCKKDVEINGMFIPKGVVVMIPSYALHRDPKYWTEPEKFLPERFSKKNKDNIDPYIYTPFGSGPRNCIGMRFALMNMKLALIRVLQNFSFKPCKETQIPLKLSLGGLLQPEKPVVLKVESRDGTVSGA
# Mus musculus [7] = assay: Genotoxicity in Swiss mouse assessed as incidence of micronucleated peripheral blood reticulocytes at 50 to 500 mg/kg dosed via gavage by micronucleus assay; assay type: toxicity, organism-based; settings: in vivo, po
# Mus musculus [8] = assay: Toxicity in BALB/c mouse assessed as behavioral parameter changes (hippocratic screening) at 200 mg/kg, po qd administered via gavage after 10 days; assay type: organism-based; settings: in vivo, 240 h
# Outline: (§1)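 Mice given one daily oral gavage dose of 200 mg/kg body weight for 10 days with daily behavioural monitoring (hippocratic screening); heart, lung, spleen, kidney and liver weights compared with controls by ANOVA and Dunnett's test, p < 0.05.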
# Mus musculus [9] = assay: Toxicity in BALB/c mouse assessed as change in heart weight at 200 mg/kg, po qd administered via gavage after 10 days; assay type: organism-based; settings: in vivo, 240 h; outline: as §1
# Mus musculus [10] = assay: Toxicity in BALB/c mouse assessed as change in lung weight at 200 mg/kg, po qd administered via gavage after 10 days; assay type: organism-based; settings: in vivo, 240 h; outline: as §1
# Mus musculus [11] = assay: Toxicity in BALB/c mouse assessed as change in spleen weight at 200 mg/kg, po qd administered via gavage after 10 days; assay type: organism-based; settings: in vivo, 240 h; outline: as §1
# Mus musculus [12] = assay: Toxicity in BALB/c mouse assessed as change in liver weight at 200 mg/kg, po qd administered via gavage after 10 days; assay type: organism-based; settings: in vivo, 240 h; outline: as §1
# Mus musculus [13] = assay: Hepatotoxicity in BALB/c mouse assessed as change in alkaline phosphatase level in plasma at 200 mg/kg, po qd administered via gavage after 10 days; assay type: toxicity, organism-based; settings: in vivo, 240 h
# Mus musculus [14] = assay: Hepatotoxicity in BALB/c mouse assessed as change in liver morphology at 200 mg/kg, po qd administered via gavage after 10 days by hematoxylin and eosin staining based analysis; assay type: toxicity, organism-based; settings: in vivo, 240 h
# Outline: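 BALB/c mice dosed orally by gavage once daily at 200 mg/kg; liver and kidney sections stained with H&E and examined for tissue morphology.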
# [15] = test system: Mycobacterium tuberculosis; assay: Antitubercular activity against Mycobacterium tuberculosis Erdman infected in BALB/c mouse at 200 mg/kg, po qd dosed via gavage starting at 10 days post-infection and terminated at 29 day post-infection for 5 consecutive days each week and measured 3 day wash-out period at 31 day-postinfection; assay type: functional, organism-based
# Outline: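 Drug in cholesterol/phospholipid microemulsion was given by oral gavage (200 μL) once daily, 5 days/week, from day 10 to day 29 post-infection; n = 7/group. After a 3-day washout, lungs were homogenized in HBSS-Tween at day 31 and plated on Middlebrook 7H11 for CFU.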
# [16] = test system: Mycobacterium tuberculosis; assay: Growth inhibition of Mycobacterium tuberculosis H37Rv exposed to plasma from BALB/c mouse treated with 300 mg/kg, po administered through microemulsion vehicle as single oral dose per gavage after 1 hr by Resazurin microtiter assay; assay type: functional; settings: read-out: GI
# Outline: (§2)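 The microemulsion was 10% cholesterol, 10% phosphatidylcholine/sodium oleate/polyoxyl 40 hydrogenated castor oil (3:6:8) and 80% phosphate buffer pH 7.4. Plasma taken at 0.3, 1, 2 or 4 h was tested by REMA for % Mtb growth inhibition, and plasma level was estimated against the in-vitro REMA MIC.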
# [17] = test system: Mycobacterium tuberculosis; assay: Growth inhibition of Mycobacterium tuberculosis H37Rv exposed to plasma from BALB/c mouse treated with 300 mg/kg, po administered through microemulsion vehicle as single oral dose per gavage after 2 hrs by Resazurin microtiter assay; assay type: functional; settings: read-out: GI; outline: as §2
# [18] = test system: Mycobacterium tuberculosis; assay: Growth inhibition of Mycobacterium tuberculosis H37Rv exposed to plasma from BALB/c mouse treated with 300 mg/kg, po administered through microemulsion vehicle as single oral dose per gavage after 4 hrs by Resazurin microtiter assay; assay type: functional; settings: read-out: GI; outline: as §2
# [19] = test system: Mycobacterium tuberculosis; assay: Down-regulation of HSP gene in Mycobacterium tuberculosis H37Rv at 2 times MIC90 after 4 hrs by microarray analysis; assay type: functional
# [20] = test system: Mycobacterium tuberculosis; assay: Downregulation of htrA gene in Mycobacterium tuberculosis H37Rv at 2 times MIC90 after 4 hrs by microarray analysis; assay type: functional
# [21] = test system: Mycobacterium tuberculosis; assay: Upregulation of ribosomal protein gene in Mycobacterium tuberculosis H37Rv at 2 times MIC90 after 4 hrs by microarray analysis; assay type: functional
# [22] = test system: Mycobacterium tuberculosis; assay: Up-regulation of ATP synthase sub-units genes in Mycobacterium tuberculosis H37Rv at 2 times MIC90 after 4 hrs by microarray analysis; assay type: functional
# [23] = test system: Mycobacterium tuberculosis; assay: Up-regulation of […] gene EF-G in Mycobacterium tuberculosis H37Rv at 2 times MIC90 after 4 hrs by microarray analysis; assay type: functional
compound,measurement,setting,value
O=C(N/N=C/c1ccc2no[n+]([O-])c2c1)c1ccncc1,IC50,Cytochrome P450 2C8,> 20 µM
same,IC50,MRC5,519 µM
same,logP,[1],1.5
same,MIC90,[2],3.41 µM
same,MIC90,[3],11.8 µM
same,MIC90,[4],9.81 µM
same,Activity,Staphylococcus aureus,inactive
same,Activity,Escherichia coli,inactive
same,Activity,Candida albicans,inactive
same,fraction unbound at 5 µM,[5],0.465
same,Papp,[6],5.67 ×10⁻⁶ cm/s
same,IC50,Cytochrome P450 3A4,> 20 µM
same,Activity,Mus musculus [7],Non-Toxic
same,Activity,Mus musculus [8],Non-Toxic
same,Activity,Mus musculus [9],Non-Toxic
same,Activity,Mus musculus [10],Non-Toxic
same,Activity,Mus musculus [11],Non-Toxic
same,Activity,Mus musculus [12],Non-Toxic
same,Activity,Mus musculus [13],Non-Toxic
same,Activity,Mus musculus [14],Non-Toxic
same,Activity,[15],inactive
same,inhibition in vivo at 300 mg/kg,[16],79%
same,inhibition in vivo at 300 mg/kg,[17],76%
same,inhibition in vivo at 300 mg/kg,[18],51.3%
same,Activity,[19],Active
same,Activity,[20],Active
same,Activity,[21],Active
same,Activity,[22],Active
same,Activity,[23],Active
